From ChEMBL document CHEMBL4673248, “Discovery and Characterization of BAY 1214784, an Orally Available Spiroindoline Derivative Acting as a Potent and Selective Antagonist of the Human Gonadotropin-Releasing Hormone Receptor as Proven in a First-In-Human Study in Postmenopausal Women” (J Med Chem, 2020)
Values after ≈ are worked out from the molar mass of the structure shown. Each block holds one compound with its values, some of them ahead of it. Active and inactive are the calls of the source. No cut-off for these calls is given here. Square brackets hold non-standard residues; d marks the D form. Peptide text beside a SMILES is read from it. dPhe(4-Cl) = N[C@H](Cc1ccc(Cl)cc1)C(=O)O; d2Nal = N[C@H](Cc1ccc2ccccc2c1)C(=O)O; dCit = NC(=O)NCCC[C@@H](N)C(=O)O; d3Pal = N[C@H](Cc1cccnc1)C(=O)O

Key:
[1] = Clearance in Wistar rat at 0.5 mg/kg, iv by LC-MS/MS analysis; format: ADME, organism-based; conditions: in vivo; for clearance: Wistar
[2] = molecular target: T1, Gonadotropin-releasing hormone receptor (Homo sapiens, UniProt P30968); experiment: Antagonist activity at human GnRH receptor expressed in CHO-K1 cells assessed as inhibition of LHRH-induced response preincubated for 20 mins followed by LHRH addition and measured after 60 mins by TR-FRET assay; format: cell-based
T1 sequence (P30968 whole entry): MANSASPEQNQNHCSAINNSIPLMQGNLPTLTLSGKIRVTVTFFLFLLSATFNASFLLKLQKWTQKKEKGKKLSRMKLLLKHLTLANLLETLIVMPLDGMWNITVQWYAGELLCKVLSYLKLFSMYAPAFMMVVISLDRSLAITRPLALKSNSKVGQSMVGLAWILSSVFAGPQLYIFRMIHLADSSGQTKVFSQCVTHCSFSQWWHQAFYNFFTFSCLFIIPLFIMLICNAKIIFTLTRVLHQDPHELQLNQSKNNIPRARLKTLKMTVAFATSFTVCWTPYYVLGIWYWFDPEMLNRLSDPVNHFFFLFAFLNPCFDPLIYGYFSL

[3] = molecular target: T2, Gonadotropin-releasing hormone receptor (Rattus norvegicus, UniProt P30969); experiment: Antagonist activity at rat GnRH receptor expressed in CHO-K1 cells assessed as inhibition of LHRH-induced response preincubated for 20 mins followed by LHRH addition and measured after 60 mins by TR-FRET assay; format: cell-based
T2 sequence (P30969 whole entry): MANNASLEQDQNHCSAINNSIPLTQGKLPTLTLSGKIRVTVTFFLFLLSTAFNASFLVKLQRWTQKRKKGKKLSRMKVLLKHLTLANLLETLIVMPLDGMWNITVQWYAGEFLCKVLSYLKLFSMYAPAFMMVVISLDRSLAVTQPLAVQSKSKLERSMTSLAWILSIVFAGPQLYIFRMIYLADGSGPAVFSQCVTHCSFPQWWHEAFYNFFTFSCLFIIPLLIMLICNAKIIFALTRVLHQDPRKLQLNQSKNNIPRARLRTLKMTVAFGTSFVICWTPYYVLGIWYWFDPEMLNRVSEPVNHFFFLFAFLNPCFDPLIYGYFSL
Outline: (§1)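 Frozen rat-receptor cells: thawed, seeded overnight in serum-containing Ham's F12, Accutase-harvested, resuspended in serum-free medium with IP1-d2, 1 h at 37 °C. 1.0 × 10^4 cells/well, 20 min compound preincubation at rt, then 1× EC80 LHRH or buserelin in HEPES stimulation buffer pH 7.4 for 60 min at 37 °C. Tb-anti-IP1 lysis (1:38), HTRF read 60 min later.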

[4] = molecular target: T1, Gonadotropin-releasing hormone receptor; experiment: Antagonist activity at human GnRH receptor expressed in CHO-K1 cells assessed as inhibition of buserelin-induced response preincubated for 20 mins followed by buserelin addition and measured after 60 mins by TR-FRET assay; format: cell-based
[5] = Half life in Wistar rat at 0.5 mg/kg, iv by LC-MS/MS analysis; format: ADME, organism-based; conditions: in vivo
[6] = Intrinsic clearance in Han Wistar rat hepatocytes at 1 uM measured up to 90 mins by LC/MS/MS analysis; format: ADME, cell-based, Hepatocyte; conditions: for CLint scaled at 1 µM: Han Wistar, read-out: CLH (converted)
[7] = Oral bioavailability in Wistar rat at 2 mg/kg by LC-MS/MS analysis; format: ADME, organism-based; conditions: in vivo
[8] = Lipophilicity, log D of the compound in pH 7.5 MeCN/H2O solution by reversed-phase HPLC analysis; format: physicochemical
Outline: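 Indirect reversed-phase HPLC at pH 7.5, calibrated with n-alkan-2-ones C3–C16. Compounds applied as 0.67 mM DMSO stocks in MeCN/H2O (1:1).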

[9] = molecular target: Voltage-gated inwardly rectifying potassium channel KCNH2 (Homo sapiens, UniProt Q12809); experiment: Inhibition of human ERG expressed in HEK293 cells assessed as reduction in channel inward tail current by whole cell voltage clamp assay; format: cell-based
Rattus norvegicus [10] = experiment: Suppression of ovariectomized-induced increase in plasma luteinizing hormone level in Wistar Han rat at 30 mg/kg, ip measured after 1 hr relative to control; format: functional
Outline: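 Ovariectomized rats given a single intraperitoneal injection at 30 mg/kg. Plasma LH measured 1 h later and compared with vehicle-treated animals.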

[11] = Aqueous solubility of compound at pH 6.5 incubated for 24 hrs under shaking condition by HPLC-MS/MS analysis; format: physicochemical; conditions: aqueous solution
Outline: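 Compound from 1 mM DMSO solution, pH 6.5 buffer added, shaken 24 h at rt. Filtered, dissolved compound quantified by HPLC-MS/MS.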

Rattus norvegicus [12] = experiment: Suppression of ovariectomized-induced increase in plasma luteinizing hormone level in po dosed Wistar Han rat measured up to 24 hrs; format: functional; conditions: time hrs <=24
Outline: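 Ovariectomized rats given single oral doses, range 1 to 30 mg/kg. Plasma LH followed over time, with cetrorelix at 0.1 mg/kg sc as reference. ED50 calculated from the dose-response.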

[13] = molecular target: T2, Gonadotropin-releasing hormone receptor; experiment: Antagonist activity at rat GnRH receptor expressed in CHO-K1 cells assessed as inhibition of buserelin-induced response preincubated for 20 mins followed by buserelin addition and measured after 60 mins by TR-FRET assay; format: cell-based; outline: as §1
[14] = molecular target: T1, Gonadotropin-releasing hormone receptor; experiment: Inhibition of Tag-lite green-labeled agonist binding to terbium fluorophore-labeled human N-terminal SNAP-tag GnRh receptor expressed in HEK293 cells assessed as dissociation constant by TR-FRET assay; format: cell-based
[15] = molecular target: T3, Gonadotropin-releasing hormone receptor (Homo sapiens) (UniProt P30968); experiment: Inhibition of Tag-lite green-labeled agonist binding to terbium fluorophore-labeled human N-terminal SNAP-tag GnRh receptor expressed in HEK293 cells assessed as association rate constant by TR-FRET assay; format: cell-based; conditions: filed as antagonist
T3 sequence (whole entry): T1 sequence (P30968 whole entry)
Outline: (§2)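 Kinetic competition at rt: tracer at 10 nM final with compound, Tb-hGnRH-R cells injected in the reader. TR-FRET read at time zero and every 21 s. Baseline-subtracted traces fitted with the Motulsky–Mahan competitive kinetics model. At least two independent experiments, two replicates each.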

[16] = molecular target: T3, Gonadotropin-releasing hormone receptor (Homo sapiens); experiment: Inhibition of Tag-lite green-labeled agonist binding to terbium fluorophore-labeled human N-terminal SNAP-tag GnRh receptor expressed in HEK293 cells assessed as residence time by TR-FRET assay; format: cell-based; conditions: filed as antagonist; outline: as §2
Rattus norvegicus [17] = experiment: Suppression of ovariectomized-induced increase in plasma luteinizing hormone level in Wistar Han rat at 0.1 mg/kg, sc measured up to 24 hrs; format: functional, organism-based; conditions: time hrs <=24
[18] = molecular target: T1, Gonadotropin-releasing hormone receptor; experiment: Inhibition of Tag-lite green-labeled agonist binding to terbium fluorophore-labeled human N-terminal SNAP-tag GnRh receptor expressed in HEK293 cells assessed as equilibrium dissociation constant by TR-FRET assay; format: cell-based
[19] = molecular target: T3, Gonadotropin-releasing hormone receptor (Homo sapiens); experiment: Inhibition of Tag-lite green-labeled agonist binding to terbium fluorophore-labeled human N-terminal SNAP-tag GnRh receptor expressed in HEK293 cells assessed as dissociation rate constant by TR-FRET assay; format: cell-based; conditions: filed as antagonist; outline: as §2

Sequence of Voltage-gated inwardly rectifying potassium channel KCNH2 (Q12809 whole entry): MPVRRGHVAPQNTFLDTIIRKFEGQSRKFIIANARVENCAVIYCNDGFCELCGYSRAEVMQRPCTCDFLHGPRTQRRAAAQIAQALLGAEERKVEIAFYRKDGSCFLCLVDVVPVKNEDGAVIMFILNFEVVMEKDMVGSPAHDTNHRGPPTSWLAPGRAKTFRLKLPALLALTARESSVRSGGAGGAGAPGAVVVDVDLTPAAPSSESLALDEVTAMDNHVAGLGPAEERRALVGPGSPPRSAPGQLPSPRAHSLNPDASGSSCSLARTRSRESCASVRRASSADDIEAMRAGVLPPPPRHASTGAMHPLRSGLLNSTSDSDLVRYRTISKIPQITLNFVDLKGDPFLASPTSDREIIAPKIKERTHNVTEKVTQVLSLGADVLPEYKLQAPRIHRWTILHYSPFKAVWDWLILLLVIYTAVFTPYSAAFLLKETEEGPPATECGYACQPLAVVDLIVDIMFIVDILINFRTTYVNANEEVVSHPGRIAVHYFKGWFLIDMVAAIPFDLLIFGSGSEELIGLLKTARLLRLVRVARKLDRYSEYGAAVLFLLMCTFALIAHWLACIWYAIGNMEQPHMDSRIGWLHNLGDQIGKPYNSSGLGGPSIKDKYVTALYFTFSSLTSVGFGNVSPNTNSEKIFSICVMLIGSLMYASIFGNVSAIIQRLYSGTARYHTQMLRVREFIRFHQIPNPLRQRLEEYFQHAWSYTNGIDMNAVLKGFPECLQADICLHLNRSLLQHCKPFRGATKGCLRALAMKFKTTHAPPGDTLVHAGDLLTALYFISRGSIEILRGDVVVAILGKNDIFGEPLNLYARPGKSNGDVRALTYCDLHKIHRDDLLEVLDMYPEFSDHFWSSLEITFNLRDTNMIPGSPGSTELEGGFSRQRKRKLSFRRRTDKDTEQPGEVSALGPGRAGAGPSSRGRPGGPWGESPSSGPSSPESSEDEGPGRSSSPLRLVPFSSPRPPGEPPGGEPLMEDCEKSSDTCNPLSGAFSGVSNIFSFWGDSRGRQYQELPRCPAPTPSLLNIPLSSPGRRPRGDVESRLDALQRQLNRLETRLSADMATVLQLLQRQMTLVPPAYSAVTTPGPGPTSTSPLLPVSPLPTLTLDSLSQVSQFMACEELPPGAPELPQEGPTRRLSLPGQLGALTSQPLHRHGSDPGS

SMILES: O=C(NCc1ncccc1Cl)c1ccc2c(c1)C1(CCS(=O)(=O)CC1)C(C1CC1)N2S(=O)(=O)c1ccc(F)cc1 (stereo in doubt)
clearance [1]: 30 mL/min/kg | bioavailability [7]: 27% | IC50 [2]: 60 nM | IC50 [3]: 40 nM | half-life [5]: 2.1 h | CLint scaled at 1 µM [6]: 4.17 mL/min/kg

SMILES: O=C(NCc1ncccc1Cl)c1ccc2c(c1)C1(CCS(=O)(=O)CC1)C(C1CC1)N2S(=O)(=O)c1ccc(F)cc1 (stereo in doubt; 4a) [listing 1 of 2 here]
ED50 (Rattus norvegicus [12]): 5.5 mg/kg | chromatographic logD [8]: 3 | IC50 [2]: 60 nM | IC50 ([3]; cho-k1): 40 nM

SMILES: O=C(NCc1ncccc1Cl)c1ccc2c(c1)C1(CCS(=O)(=O)CC1)C(C1CC1)N2S(=O)(=O)c1ccc(F)cc1 (stereo in doubt; 4a) [listing 2 of 2 here]
Activity (Rattus norvegicus [12]): Dose-dependent effect

SMILES: COc1cccc(-c2c(C)n(Cc3c(F)cccc3C(F)(F)F)c(=O)n(C[C@H](NCCCC(=O)O)c3ccccc3)c2=O)c1F [ELAGOLIX SODIUM]
Kd [14]: 3.21 nM | K [15]: 2.06 10^5/M/s | TIME [16]: 1.27 h | Kd [18]: 1.19 nM | K [19]: 3.3 10^-4/s

Now from value to compound, other results behind:

clearance [1]: 23.3 mL/min/kg | IC50 [2]: 99 nM | IC50 ([3]; cho-k1): 27 nM | IC50 [4]: 172 nM | half-life [5]: 8.1 h | CLint scaled at 1 µM [6]: 33.3 mL/min/kg
SMILES: CC1N(S(=O)(=O)c2ccc(F)cc2)c2ccc(C(=O)NCc3ccccc3Cl)cc2C12CCNCC2 (stereo in doubt)

bioavailability [7]: < 2% | chromatographic logD [8]: 2.8 | IC50 ([2]; cho-k1): 99 nM | IC50 [3]: 27 nM | IC50 ([4]; cho-k1): 172 nM | solubility at 24 h [11]: 271 µg/mL (≈ 513 µM)
SMILES: CC1N(S(=O)(=O)c2ccc(F)cc2)c2ccc(C(=O)NCc3ccccc3Cl)cc2C12CCNCC2 (stereo in doubt; 3a)
IC50 [9]: 1100 nM | Activity (Rattus norvegicus [10]): 74%

IC50 [13]: 34 nM | CL ([1]; 0.5 mg/kg): 78.3 mL/min/kg | IC50 [2]: 41 nM | IC50 [3]: 29 nM | IC50 [4]: 99 nM | half-life [5]: 0.82 h | CLH ([6]; 1.5 h, 1 µM): 46.7 mL/min/kg
SMILES: COc1ccc(S(=O)(=O)N2c3ccc(C(=O)NCc4ccccc4Cl)cc3C3(CCN(C(C)=O)CC3)C2C)cc1 (stereo in doubt; form 2)

Kd [14]: 0.0017 nM | K [15]: 3.57 10^6/M/s | TIME [16]: 0.583 h | Kd [18]: 0.135 nM | K [19]: 1 10^-5/s
SMILES: CC(=O)N[C@H](Cc1ccc2ccccc2c1)C(=O)N[C@H](Cc1ccc(Cl)cc1)C(=O)N[C@H](Cc1cccnc1)C(=O)N[C@@H](CO)C(=O)N[C@@H](Cc1ccc(O)cc1)C(=O)N[C@H](CCCNC(N)=O)C(=O)N[C@@H](CC(C)C)C(=O)N[C@@H](CCCNC(=N)N)C(=O)N1CCC[C@H]1C(=O)N[C@H](C)C(N)=O [CETRORELIX] (Ac-[d2Nal][dPhe(4-Cl)][d3Pal]SY[dCit]LRP[dA]-NH2)
Activity (Rattus norvegicus [17]): Active
